# Active and inactive are the calls of the source. The calls are words filed in the database; no cut-off is given here.
# How the values were obtained:
# HeLa [1] = experiment: Antiproliferative activity against human HeLa cells up to 500 nM after 72 hrs by MTT assay; assay type: functional, cell-based
# Outline: (§1)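 HeLa and SK-MEL2 grown in DMEM, Jurkat in RPMI 1640, each with 10% FBS and penicillin-streptomycin, at 37 °C and 5% CO2. Adherent cells seeded at 2000/well and left to recover overnight; Jurkat seeded at 5000/well with no recovery. Compound added in DMSO (0.1% final), then 72 h incubation and MTT readout.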
# Jurkat [2] = experiment: Antiproliferative activity against human Jurkat T cells up to 10^4 nM after 72 hrs by MTT assay; assay type: functional, cell-based; outline: as §1
# Oryctolagus cuniculus [3] = organism: Oryctolagus cuniculus; experiment: Inhibition of cap-independent HCV-IRES-induced translation in rabbit reticulocyte lysate at 500 nM after 1.5 hrs by luciferase reporter gene assay; assay type: functional
# Outline: (§2)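 Capped bicistronic reporter mRNA: cap-dependent firefly luciferase first cistron, HCV IRES-driven Renilla second cistron. Transcribed in vitro with SP6 from the BamHI-linearised plasmid. 200 ng RNA translated in rabbit reticulocyte lysate with 70 mM KCl, 2 mM DTT, RNasin and compound in DMSO (5% v/v final), 30 °C for 1.5 h. Dual luciferase readout. Duplicates, 4 independent assays, mean IC50 by curve fit.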
# SK-MEL-2 [4] = experiment: Antiproliferative activity against human SK-MEL-2 cells after 72 hrs by MTT assay in presence of 10% FBS; assay type: functional, cell-based; settings: SK-MEL-2, 72 h; outline: as §1
# Jurkat [5] = experiment: Immunosuppressive activity in human Jurkat T cells assessed as inhibition of IL-2 transcription; assay type: functional, cell-based
# SK-MEL-2 [6] = experiment: Selectivity ratio of IC50 for human SK-MEL-2 cells in presence of 10% FBS to IC50 for human SK-MEL-2 cells in presence of 5% FBS; assay type: functional
# [7] = Selectivity ratio of IC50 for MEF to IC50 for human Jurkat T cells; assay type: cell-based; settings: mouse (MEF) and human (Jurkat T cells), read-out: Ratio IC50
# [8] = Dissociation constant, pKa of the compound; assay type: physicochemical
# [9] = Binding affinity to eIF4A1/2 in rabbit reticulocyte lysate assessed as inhibition of cap-dependent translation after 1.5 hrs by dual luciferase reporter gene assay; set-up: species or system Oryctolagus cuniculus; outline: as §2
# [10] = Half life in RPMI media at 10 uM by HPLC analysis; assay type: physicochemical
# Outline: (§3)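 Compound added from DMSO stock to pre-heated RPMI 1640 (1.8 mL) plus 0.2 mL human AB male serum or FBS, or to 2 mL RPMI alone, at final 1 or 10 μM. Samples analysed by HPLC at pH 9.5 (formic acid/ammonia in acetonitrile/water), with conversion taken from the substrate/internal standard peak ratio. Run in triplicate; half-lives ± SD.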
# [11] = Half life in RPMI media at 10 uM by HPLC analysis in presence of fetal bovine serum; assay type: ADME; settings: cattle; outline: as §3
# [12] = Half life in RPMI media at 10 uM by HPLC analysis in presence of human blood serum; assay type: ADME; outline: as §3
# HeLa [13] = experiment: Antiproliferative activity against human HeLa cells after 72 hrs by MTT assay; assay type: functional, cell-based; outline: as §1
# MEF = experiment: Antiproliferative activity against MEF after 72 hrs by MTT assay; assay type: cell-based; settings: Mus musculus
# SK-MEL-2 [14] = experiment: Antiproliferative activity against human SK-MEL-2 cells after 72 hrs by MTT assay in presence of 5% FBS; assay type: functional, cell-based; settings: SK-MEL-2, 72 h
# Outline: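 SK-MEL2 grown with reduced serum (5% FBS) to slow proliferation. Compounds added in DMSO (0.1% final), followed by a 72 h MTT proliferation assay.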
# [15] = Selectivity ratio of IC50 for MEF to IC50 for human SK-MEL-2 cells; assay type: cell-based; settings: mouse (MEF) and human (SK-MEL-2 cells), MEF and SK-MEL-2 cells; read-out: Ratio IC50
# [16] = Selectivity ratio of IC50 for MEF to IC50 for human HeLa cells; assay type: cell-based; settings: mouse (MEF) and human (HeLa cells), read-out: Ratio IC50
# SK-MEL-2 [17] = experiment: Antiproliferative activity against human SK-MEL-2 cells up to 10^4 nM after 72 hrs by MTT assay in presence of 10% FBS; assay type: functional, cell-based; outline: as §1
# [18] = Antiproliferative activity against human Jurkat T cells assessed as DNA synthesis level after 24 hrs by thymidine incorporation assay; assay type: functional, cell-based
# Outline: (§4)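 Cells kept at 37 °C, 5% CO2 with penicillin-streptomycin and 10% FBS. Adherent lines seeded at 2000 cells/well and left to recover overnight; Jurkat seeded at 5000 cells/well with no recovery period. Compound added in DMSO (0.1% final, vehicle-only control) at 0.001–100 nM over 10 wells. DNA synthesis read out after 24 h. Mean IC50 from at least 3 independent assays.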
# RKO = experiment: Antiproliferative activity against human RKO cells assessed as DNA synthesis level after 24 hrs by thymidine incorporation assay; assay type: functional, cell-based; outline: as §4
# [19] = Antiproliferative activity against BAEC assessed as DNA synthesis level after 24 hrs by thymidine incorporation assay; settings: Bos taurus; outline: as §4
# HeLa [20] = experiment: Antiproliferative activity against human HeLa cells assessed as DNA synthesis level after 24 hrs by thymidine incorporation assay; assay type: functional, cell-based; outline: as §4
# HaCaT = experiment: Antiproliferative activity against human HaCaT cells assessed as DNA synthesis level after 24 hrs by thymidine incorporation assay; assay type: functional, cell-based; outline: as §4
# Oryctolagus cuniculus [21] = organism: Oryctolagus cuniculus; experiment: Binding affinity to eIF4A1/2 in rabbit reticulocyte lysate assessed as inhibition of cap-dependent translation up to 500 nM after 1.5 hrs by dual luciferase reporter gene assay; outline: as §2
# [22] = Antiproliferative activity against human Jurkat T cells after 72 hrs by MTT assay; assay type: functional, cell-based; outline: as §1
# SK-MEL-2 [23] = experiment: Selectivity ratio of IC50 for human SK-MEL-2 cells in presence of 5% FBS to IC50 for human SK-MEL-2 cells in presence of 10% FBS; assay type: functional
SMILES,Activity (HeLa [1]),Activity (Jurkat [2]),inhibition (Oryctolagus cuniculus [3]),IC50 (Jurkat [5]),Activity (SK-MEL-2 [17]),IC50 [19],IC50 (HaCaT),also measured
CC(/C=C/C(C)=C/[C@@H]1Cc2nc(cs2)CCCCC(=O)O[C@@H](C)C/C(C)=C/C#CC(=O)O1)=C\CN1CCOCC1,inactive,inactive,inactive,–,–,–,–,IC50 (SK-MEL-2 [4]): > 5000 nM
COCCC/C=C/C(C)=C/[C@@H]1Cc2nc(cs2)[C@@H](C)C[C@@H](NC(=O)OC(C)(C)C)CC(=O)O[C@@H](C)C/C(C)=C/C=C\C(=O)O1,–,–,–,> 1000 nM,–,–,–,–
CC(/C=C/C(C)=C/[C@@H]1Cc2nc(cs2)CCCCC(=O)O[C@@H](C)C/C(C)=C/C=C\C(=O)O1)=C\CN1CCOCC1,–,inactive,inactive,–,–,–,–,Ratio IC50 (SK-MEL-2 [6]): 2; selectivity ratio [7]: 5; pKa [8]: 8.36; IC50 [9]: 72.2 nM; t1/2 [10]: 0.89 h; t1/2 [11]: 9.23 h; t1/2 [12]: 17.8 h; IC50 (HeLa [13]): 430 nM; IC50 (MEF): > 2000 nM; IC50 (SK-MEL-2 [14]): 157 nM; selectivity ratio [15]: 5; IC50 (SK-MEL-2 [4]): 320 nM; selectivity ratio [16]: 5
CC(/C=C/C(C)=C/[C@@H]1Cc2nc(cs2)CCCCC(=O)O[C@@H](C)C/C(C)=C/C#CC(=O)O1)=C\CN1CCCC1,inactive,inactive,–,–,inactive,–,–,–
CC(/C=C/C(C)=C/[C@@H]1Cc2nc(cs2)[C@@H](C)C[C@@H](NC(=O)c2ccccc2)CC(=O)O[C@@H](C)C/C(C)=C/C=C\C(=O)O1)=C\CN(C)C,–,–,–,15 nM,–,12.8 nM,3.4 nM,IC50 [18]: 11.6 nM; IC50 (RKO): 4.2 nM; IC50 (HeLa [20]): 16.1 nM
COCCC/C=C/C(C)=C/[C@@H]1Cc2nc(cs2)CCCCC(=O)O[C@@H](C)C/C(C)=C/C=C\C(=O)O1,inactive,inactive,inactive,–,inactive,–,–,inhibition (Oryctolagus cuniculus [21]): inactive
CC(/C=C/C(C)=C/[C@@H]1Cc2nc(cs2)CCCCC(=O)O[C@@H](C)C/C(C)=C/C=C\C(=O)O1)=C\CN1CCCC1,–,–,inactive,–,–,–,–,selectivity ratio [7]: 4; pKa [8]: 11; IC50 [9]: 54.8 nM; t1/2 [10]: 3.87 h; IC50 [22]: 25 nM; t1/2 [11]: 14.8 h; t1/2 [12]: 11.7 h; IC50 (HeLa [13]): 23 nM; IC50 (MEF): > 100 nM; IC50 (SK-MEL-2 [14]): 154 nM; selectivity ratio [15]: 4; IC50 (SK-MEL-2 [4]): 27 nM; selectivity ratio [16]: 4; Ratio IC50 (SK-MEL-2 [23]): 6
CC(/C=C/CCCN(C)C)=C\[C@@H]1Cc2nc(cs2)[C@@H](C)C[C@@H](NC(=O)OC(C)(C)C)CC(=O)O[C@@H](C)C/C(C)=C/C=C\C(=O)O1,–,–,–,330 nM,–,> 20 nM,> 100 nM,–
CC(/C=C/CCCO)=C\[C@@H]1Cc2nc(cs2)[C@@H](C)C[C@@H](NC(=O)OC(C)(C)C)CC(=O)O[C@@H](C)C/C(C)=C/C#CC(=O)O1,–,–,–,340 nM,–,> 20 nM,> 100 nM,IC50 (RKO): > 100 nM; IC50 (HeLa [20]): > 100 nM
COCCC/C=C/C(C)=C/[C@@H]1Cc2nc(cs2)[C@@H](C)C[C@@H](NC(=O)OC(C)(C)C)CC(=O)O[C@@H](C)C/C(C)=C/C#CC(=O)O1,–,–,–,55 nM,–,> 20 nM,> 100 nM,IC50 (RKO): > 100 nM; IC50 (HeLa [20]): > 100 nM
C/C(Br)=C\[C@@H]1Cc2nc(cs2)CCCCC(=O)O[C@@H](C)C/C(C)=C/C#CC(=O)O1,inactive,inactive,inactive,–,inactive,–,–,–
C/C(Br)=C\[C@@H]1Cc2nc(cs2)CCCCC(=O)O[C@@H](C)C/C(C)=C/C=CC(=O)O1,inactive,inactive,–,–,inactive,–,–,–
COC/C=C/C=C/C(C)=C/[C@@H]1Cc2nc(cs2)CCCCC(=O)O[C@@H](C)C/C(C)=C/C#CC(=O)O1,inactive,inactive,inactive,–,inactive,–,–,–
